Data: ChEMBL document CHEMBL1275496, “In vivo pharmacodynamic target investigation for micafungin against Candida albicans and C. glabrata in a neutropenic murine candidiasis model” (Antimicrob Agents Chemother, 2008)
In brackets after ≈: the same amount, converted by molar mass. *1 amine or outer side, *2 acyl side, *3 side chain or, on linkers, in order; H or OH if unused. Where a SMILES comes first, the peptide text is derived from it. Bridges are numbered along the chain shown (N, C = ends). [ ]: non-standard residue; d: D form. The star is where a group is joined. hTyr(3S-OH,4S-OH,3'-OSO3H) = N[C@H](C(=O)O)[C@H](O)[C@@H](O)c1ccc(O)c(OS(=O)(=O)O)c1; Orn(4R-OH,5R-OH) = O=C([C@H](C[C@@H](O)[C@@H](O)N[*:3])N[*:1])[*:2]; Pro(3S-OH,4S-Me) = C[C@H]1CN[C@H](C(=O)O)[C@H]1O; X1 = CCCCCOc1ccc(-c2cc(-c3ccc(C(=O)*)cc3)no2)cc1; Gln(3R-OH) = NC(=O)C[C@@H](O)[C@H](N)C(=O)O; Hyp = O=C(O)[C@@H]1C[C@@H](O)CN1

Tests used:
Nakaseomyces glabratus [1] = experiment: Antifungal activity against Candida glabrata isolate 5592 infected in ICR/Swiss neutropenic mouse assessed as dose required for 1-log kill after 24 hrs; type: functional
In short: (§1)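 Neutropenic mice (cyclophosphamide sc 150 mg/kg day −4, 100 mg/kg day −1 and +2) infected iv by tail vein 2 h before therapy. Micafungin given ip every 24 h for 4 days at six fourfold-spaced dose levels, 0.078–80 mg/kg/24 h, 3 mice per group. Kidney CFU read at 96 h. Hill-model fit; dose giving 1 log10 below start-of-therapy burden.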

Nakaseomyces glabratus [2] = experiment: Antifungal activity against Candida glabrata isolate 5376 infected in ICR/Swiss neutropenic mouse assessed as dose required for 1-log kill after 24 hrs; type: functional; in short: as §1
Nakaseomyces glabratus [3] = experiment: Antifungal activity against Candida glabrata isolate 33616 infected in ICR/Swiss neutropenic mouse assessed as dose required for 1-log kill after 24 hrs; type: functional; in short: as §1
[4] = Ratio of AUC in ICR/Swiss neutropenic mouse at static dose of 2.84 mg/kg, ip after 24 hrs to MIC for Candida albicans isolate K1; type: functional; details: route intraperitoneal
[5] = Ratio of AUC in ICR/Swiss neutropenic mouse at static dose of 9.25 mg/kg, ip after 24 hrs to MIC for Candida glabrata isolate 37661; type: functional; details: route intraperitoneal
[6] = Ratio of AUC in ICR/Swiss neutropenic mouse at static dose of 0.06 mg/kg, ip after 24 hrs to MIC for Candida glabrata isolate 32930; type: functional; details: route intraperitoneal
[7] = Ratio of AUC in ICR/Swiss neutropenic mouse at static dose of 1.80 mg/kg, ip after 24 hrs to MIC for Candida glabrata isolate 5592; type: functional; details: dose 1.8 mg/kg; route intraperitoneal
[8] = Ratio of AUC in ICR/Swiss neutropenic mouse at static dose of 3.88 mg/kg, ip after 24 hrs to MIC for Candida glabrata isolate 33616; type: functional; details: route intraperitoneal
[9] = Ratio of fAUC in ICR/Swiss neutropenic mouse at static dose of 0.41 mg/kg, ip after 24 hrs to MIC for Candida glabrata isolate 33609; type: functional; details: route intraperitoneal
[10] = Ratio of fAUC in ICR/Swiss neutropenic mouse at static dose of 1.34 mg/kg, ip after 24 hrs to MIC for Candida glabrata isolate 513; type: functional; details: route intraperitoneal
[11] = Ratio of fAUC in ICR/Swiss neutropenic mouse at static dose of 3.76 mg/kg, ip after 24 hrs to MIC for Candida glabrata isolate 570; type: functional; details: route intraperitoneal
[12] = Ratio of AUC in ICR/Swiss neutropenic mouse at 1-Log kill dose of 2.36 mg/kg, ip after 24 hrs to MIC for Candida albicans isolate 580; type: functional; details: route intraperitoneal
[13] = Ratio of AUC in ICR/Swiss neutropenic mouse at 1-Log kill dose of 4.08 mg/kg, ip after 24 hrs to MIC for Candida albicans isolate K1; type: functional; details: route intraperitoneal
[14] = Ratio of AUC in ICR/Swiss neutropenic mouse at 1-Log kill dose of 1.40 mg/kg, ip after 24 hrs to MIC for Candida glabrata isolate 33609; type: functional; details: dose 1.4 mg/kg; route intraperitoneal
[15] = Ratio of AUC in ICR/Swiss neutropenic mouse at 1-Log kill dose of 6.70 mg/kg, ip after 24 hrs to MIC for Candida glabrata isolate 570; type: functional; details: dose 6.7 mg/kg; route intraperitoneal
[16] = Ratio of fAUC in ICR/Swiss neutropenic mouse at 1-Log kill dose of 10.4 mg/kg, ip after 24 hrs to MIC for Candida albicans isolate 98-210; type: functional; details: route intraperitoneal
[17] = Ratio of fAUC in ICR/Swiss neutropenic mouse at 1-Log kill dose of 4.26 mg/kg, ip after 24 hrs to MIC for Candida glabrata isolate 34341; type: functional; details: route intraperitoneal
[18] = Ratio of fAUC in ICR/Swiss neutropenic mouse at 1-Log kill dose of 1.69 mg/kg, ip after 24 hrs to MIC for Candida glabrata isolate 32930; type: functional; details: route intraperitoneal
Homo sapiens = organism: Homo sapiens; experiment: fAUC in healthy human at 100 mg/day; type: ADME, organism-based; details: in vivo
Candida albicans [19] = experiment: Antifungal activity against Candida albicans isolate 98-210 by CLSI method; type: functional
In short: (§2)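 Broth microdilution MIC per CLSI M27-A2. Two endpoints were read against the drug-free control well: partial inhibition (M1, CLSI recommended) and complete inhibition (M2). Tests were run in duplicate on four separate occasions, and the value is the mean.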

Candida albicans [20] = experiment: Antifungal activity against Candida albicans isolate K1 by CLSI method; type: functional; in short: as §2
Nakaseomyces glabratus [21] = experiment: Antifungal activity against Candida glabrata isolate 33609 by CLSI method; type: functional; in short: as §2
Nakaseomyces glabratus [22] = experiment: Antifungal activity against Candida glabrata isolate 5592 by CLSI method; type: functional; in short: as §2
[23] = AUC (0 to infinity) in Candida infected ICR/Swiss neutropenic mouse at 80 mg/kg, ip; type: ADME, organism-based; parameters: time infinity, dose 80 mg/kg, route intraperitoneal; details: plasma
In short: (§3)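 Single intraperitoneal micafungin doses (80, 20, 5 mg/kg in 0.2 ml, 0.15 M NaCl) given to infected neutropenic mice. Serum was taken from 3 mice per time point at 1, 2, 4, 6, 8, 12, 24 and 48 h. Drug was measured by microbiologic assay with C. albicans K1 (LLOQ 0.12 μg/ml). Noncompartmental analysis; half-life by nonlinear least squares; AUC by trapezoidal rule.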

[24] = (§4) Cmax in Candida infected ICR/Swiss neutropenic mouse at 20 mg/kg, ip; type: ADME, organism-based; parameters: dose 20 mg/kg, route intraperitoneal; details: ICR/Swiss, in vivo; in short: as §3
Mus musculus = experiment: as §4; type: ADME, organism-based; parameters: dose 20 mg/kg, route intraperitoneal; details: in vivo; in short: as §3
[25] = Half life in Candida infected ICR/Swiss neutropenic mouse at 20 mg/kg, ip; type: ADME, organism-based; parameters: dose 20 mg/kg, route intraperitoneal; details: in vivo; in short: as §3
[26] = Cmax in Candida infected ICR/Swiss neutropenic mouse at 5 mg/kg, ip; type: ADME, organism-based; parameters: dose 5 mg/kg, route intraperitoneal; details: in vivo; in short: as §3
Candida albicans [27] = experiment: Fungistatic activity against Candida albicans isolate 98-17 infected in ICR/Swiss neutropenic mouse after 24 hrs; type: functional
In short: (§5)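 Neutropenic female ICR/Swiss mice received cyclophosphamide sc at 150 mg/kg on day −4, 100 mg/kg on day −1 and 100 mg/kg on day +2. Mice were infected iv via the tail vein, and ip micafungin in 0.15 M NaCl started 2 h later. Six dose levels from 0.078 to 80 mg/kg/24 h were given q24h for 4 days, 3 mice per dose. Kidney CFU were counted at 96 h. The static dose was derived from a sigmoid Emax (Hill) fit.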

Nakaseomyces glabratus [28] = experiment: Fungistatic activity against Candida glabrata isolate 35315 infected in ICR/Swiss neutropenic mouse after 24 hrs; type: functional; in short: as §5
Nakaseomyces glabratus [29] = experiment: Fungistatic activity against Candida glabrata isolate 33616 infected in ICR/Swiss neutropenic mouse after 24 hrs; type: functional; in short: as §5
Candida albicans [30] = experiment: Antifungal activity against Candida albicans isolate 98-210 infected in ICR/Swiss neutropenic mouse assessed as dose required for 1-log kill after 24 hrs; type: functional; in short: as §1
Nakaseomyces glabratus [31] = experiment: Antifungal activity against Candida glabrata isolate 35315 infected in ICR/Swiss neutropenic mouse assessed as dose required for 1-log kill after 24 hrs; type: functional; in short: as §1
Nakaseomyces glabratus [32] = experiment: Antifungal activity against Candida glabrata isolate 34341 infected in ICR/Swiss neutropenic mouse assessed as dose required for 1-log kill after 24 hrs; type: functional; in short: as §1

## CCCCCOc1ccc(-c2cc(-c3ccc(C(=O)N[C@H]4C[C@@H](O)[C@@H](O)NC(=O)[C@@H]5[C@@H](O)[C@@H](C)CN5C(=O)[C@H]([C@H](O)CC(N)=O)NC(=O)[C@H]([C@H](O)[C@@H](O)c5ccc(O)c(OS(=O)(=O)O)c5)NC(=O)[C@@H]5C[C@@H](O)CN5C(=O)[C@H]([C@@H](C)O)NC4=O)cc3)no2)cc1 [MICAFUNGIN] (X1-[Orn(4R-OH,5R-OH)]T[Hyp][hTyr(3S-OH,4S-OH,3'-OSO3H)][Gln(3R-OH)][Pro(3S-OH,4S-Me)]; lactam 1-C)
Nakaseomyces glabratus [1]
  Activity: 5.46 mg/kg
Nakaseomyces glabratus [2]
  Activity: 2 mg/kg
Nakaseomyces glabratus [3]
  Activity: 7.89 mg/kg
[4]
  RatioAUC/MIC: 5200
[5]
  RatioAUC/MIC: 984
[6]
  RatioAUC/MIC: 236
[7]
  RatioAUC/MIC: 3333
[8]
  RatioAUC/MIC: 428
[9]
  fAUC/MIC: 1.9
[10]
  fAUC/MIC: 6.2
[11]
  fAUC/MIC: 17.3
[12]
  RatioAUC/MIC: 1686
[13]
  RatioAUC/MIC: 7533
[14]
  RatioAUC/MIC: 2600
[15]
  RatioAUC/MIC: 12066
[16]
  fAUC/MIC: 46
[17]
  fAUC/MIC: 4.9
[18]
  fAUC/MIC: 7.8
Homo sapiens
  fAUC: 0.32 µg·h/mL
Candida albicans [19]
  MIC: 0.03 µg/mL (≈ 0.0236 µM)
  MIC50: 0.016 µg/mL (≈ 0.0126 µM)
Candida albicans [20]
  MIC: 0.03 µg/mL (≈ 0.0236 µM)
  MIC50: 0.016 µg/mL (≈ 0.0126 µM)
Nakaseomyces glabratus [21]
  MIC: 0.016 µg/mL (≈ 0.0126 µM)
  MIC50: 0.016 µg/mL (≈ 0.0126 µM)
Nakaseomyces glabratus [22]
  MIC: 0.03 µg/mL (≈ 0.0236 µM)
  MIC50: 0.016 µg/mL (≈ 0.0126 µM)
[23]
  AUC(0-inf): 1400 µg·h/mL
[24]
  Cmax: 28000 ng/mL
Mus musculus
  Cmax: 28000 ng/mL
[25]
  half-life: 13 h
[26]
  Cmax: 7000 ng/mL
Candida albicans [27]
  Activity: 2.53 mg/kg
Nakaseomyces glabratus [28]
  Activity: 2.4 mg/kg
Nakaseomyces glabratus [29]
  Activity: 3.88 mg/kg
Candida albicans [30]
  Activity: 10.4 mg/kg
Nakaseomyces glabratus [31]
  Activity: 3.77 mg/kg
Nakaseomyces glabratus [32]
  Activity: 4.26 mg/kg
